# Shown are actives, neighbours in structure and some others; about 3.2% of the full set was active somewhere.
# Pemphigus Ab inh – inhibitors of pemphigus antibody binding to DSG3, primary screen, biochemical, bead-based, flow cytometry, scFv-GFP; Desmoglein-3 (Homo sapiens), P32926; DSG3-coupled beads, scFv-anti-DSG3-GFP binding; stronger effect = lower value; binding (percent of control), % at 10 µM; hit rate 0.48% among 310,000; AID 588358, 2011;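 active = binding more than 3 SD below its plate's average and above zero; inconclusive = below that plate limit but binding exactly zero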
# Apaf1 inhib – inhibitors of human Apaf-1 apoptosome, primary screen, biochemical, DEVD-Rh110 fluorescence, uHTS; reconstituted apoptosome caspase-3 activity; AID 489030, 2010; inhibition, % at 20 µM; hit rate 0.71% among 330,000; active = inhibition of at least 40% at 20 µM;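 note: plate controls were DMSO wells for no effect and DEVD-CHO caspase inhibitor wells for full effect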
#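 System: Apoptosome proteins | Medium: Hepes pH 7.5 with detergent and BSA | Also added: Cytochrome c trigger plus (Z-DEVD)2-Rh110 caspase-3 substrate | Incubation: 30 min compound preincubation, 50 min activation, room temperature | Detection: Rhodamine 110 fluorescence at Ex 480/Em 540 nm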
# MEKK2 WT-MEK5 – modulators of MEK5 binding to wildtype MEKK2, primary screen, biochemical, multiplex bead flow cytometry, Alexa488-MEK5. Mitogen-activated protein kinase kinase kinase 2 (Homo sapiens), Q9Y2U5. Alexa488-MEK5 binding to MEKK2 WT; actives lie on both sides. binding response (% of control), % at 10 µM. hit rate 1.1% among 290,000. AID 1531, 2009; in the data active = binding response below about 67% or above about 130%; inconclusive = no clear call, values can overlap the other calls; inactive = in between
# UBC13 polyUb – UBC13 polyubiquitin chain formation inhibitors, primary screen, biochemical, TR-FRET, uHTS; inhibition, % at 20 µM; Ubiquitin-conjugating enzyme E2 N (Homo sapiens), P61088; AID 485273, 2010; hit rate 0.47% among 330,000; in the data active = inhibition above about 45%, passing the limit was not always enough; inconclusive = no clear call, values can overlap the other calls
# Target sequence (P61088 whole entry, looked up): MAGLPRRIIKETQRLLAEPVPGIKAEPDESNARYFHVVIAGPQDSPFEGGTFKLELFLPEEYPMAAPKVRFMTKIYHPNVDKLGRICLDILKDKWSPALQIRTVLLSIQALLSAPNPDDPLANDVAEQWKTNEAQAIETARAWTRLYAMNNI
# MEKK2 mut-MEK5 – MEK5 binding signal on mutant MEKK2 PB1, primary screen, biochemical, multiplex bead flow cytometry, Alexa488-MEK5. Alexa488-MEK5 binding to MEKK2 mutant. percent response, % at 10 µM. hit rate 0.35% among 290,000. AID 1530, 2009; in the data active = percent response above about 24%, passing the limit was not always enough
# MEKK3 PB1 HTS – modulators of MEKK3-MEK5 PB1 binding, primary screen, biochemical, wildtype MEKK3, multiplex bead flow cytometry, Alexa488-MEK5 | bead-based flow cytometry, Alexa488-MEK5 binding to MEKK3; actives lie on both sides; 0 = blocked by unlabeled MEK5, 100 = vehicle | binding response (% of control), % at 10 µM | hit rate 1.4% among 290,000 | AID 1529, 2009;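 active = binding response more than 3 SD above or below the average of its plate-row segment, actives on both sides; inconclusive = wells at one plate position flagged as instrument error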;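 note: Alexa488 bead fluorescence after subtracting the streptavidin-only scavenger bead signal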
# MEKK2wt confirm – modulators of MEK5 binding to wildtype MEKK2, confirmation, biochemical, single concentration, multiplex bead flow cytometry | hit rate 2.4% among 5,900 | Alexa488-MEK5 binding to MEKK2 WT; actives lie on both sides | shares compounds with MEKK3 PB1 HTS | binding response (% of control), % at 10 µM | AID 1892, 2009; in the data active = binding response below about 16% or above about 210%; inactive = in between
# MEKK2mut-MEK5 – mutant MEKK2 PB1-MEK5 binding signal retest – biochemical, single concentration, multiplex bead flow cytometry, confirmation. shares compounds with MEKK3 PB1 HTS. Alexa488-MEK5 binding to MEKK2 mutant. percent response, % at 10 µM. hit rate 2% among 5,900; in the data active = percent response mostly above about 71%, no sharp cut-off; inactive = mostly below about 38%;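 note: higher means compound restores mutant binding toward wildtype level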
# MEKK3 confirm – MEKK3 wild-type PB1 binding to MEK5, inhibitors, confirmation, biochemical, bead multiplex flow cytometry, single concentration, wildtype | shares compounds with MEKK3 PB1 HTS | AID 1894, 2009 | Alexa488-MEK5 binding to MEKK3; stronger effect = lower value | binding response (% of control), % at 10 µM | hit rate 1.8% among 5,900;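 active = binding response below 72% of control, or above a set upper limit, though filed actives all read lower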;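 note: 100% = DMSO only wells and 0% = binding blocked by excess unlabeled MEK5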
# * = called active by the depositor; ? = inconclusive; / = no result shown; [ ] = remark or other dose.
SMILES,Pemphigus Ab inh,Apaf1 inhib,MEKK2 WT-MEK5,UBC13 polyUb,MEKK2 mut-MEK5,MEKK3 PB1 HTS,MEKK2wt confirm,MEKK2mut-MEK5,MEKK3 confirm
O=C(CS(=O)(=O)c1ccccc1)Nc1ccccc1Br,111,/,/,/,/,/,/,/,/
COc1ccc(C(=O)N/C(=C/c2cccnc2)C(=O)N2CCN(C)CC2)cc1OC,105,13,96,-1,-2,95,/,/,/
Cc1cccc(C)c1Nc1nnc(SCC(=O)c2ccc(Br)s2)s1,125,18,118,-6,6,109,/,/,/
CC(C)(C)NC(=O)C(c1ccncc1)N(C(=O)c1csnn1)c1cccc2ccccc12 (stereo not drawn),101,-2,124,6,6,143*,98,-21,98
Cc1ccc2nc(Cl)c(CN(C(=O)c3cnccn3)C3CCCCC3)cc2c1,105,-6,-2.0*[inhibitor],-1,-26,2.0*[inhibitor],104,0,101
O=C(Cc1cccs1)N/N=C/C=C/c1ccccc1,87,0,104,-20,0,129*,104,0,104
O=C(CSc1nc(-c2ccccc2Cl)ns1)NCc1ccco1,/,12,102,7,1,101,/,/,/
CC(C)CC1NC(=O)c2ccccc2-n2c1nc1ccc(Cl)cc1c2=O (stereo not drawn),/,2,/,13,/,/,/,/,/
Cc1c(NC(=O)c2ccc(C(=O)Nc3c(C)n(C)n(-c4ccccc4)c3=O)cc2)c(=O)n(-c2ccccc2)n1C,117,5,111,-4,4,110,/,/,/
Cc1ccc(Cl)cc1NC(C#N)c1ccccc1 (stereo not drawn),/,6,115,-4,24,129*,104,-1,102
Cc1nc2ccccc2n1-c1ccccc1,100,1,112,-6,11,108,/,/,/
O=C(NCC1OCCc2ccccc21)c1ccc(NC(=O)c2ccc(Cl)cc2)cc1 (stereo not drawn),97,3,112,-1,2,134*,105,9,106
CCOc1cc(NC(=S)NCC2CCCO2)c(OCC)cc1NC(=O)c1ccccc1C (stereo not drawn),109,3,98,2,-3,103,/,/,/
O=C(Nc1ccccc1)c1cccc(N2CCCC2=O)c1,92,-2,77,-8,-16,61*[inhibitor],107,13,110
CCc1cc2cc(OC)ccc2nc1SCC(=O)NNC(=O)c1ccco1,105,1,97,-14,-7,99,/,/,/
COc1ccc(C)cc1NC(=O)CC(NC(C)=O)c1ccccc1 (stereo not drawn),108,7,116,6,1,135*,102,-7,99
CC(=O)Nc1ccc(S(=O)(=O)Nc2cccc(NC(=O)c3ccco3)c2)cc1,100,-4,62,2,-25,45*[inhibitor],100,6,101
O=C(O)CC1(CC(=O)Nc2ccc3ccccc3n2)CCCCC1,96,-5,97,4,0,100,/,/,/
